Experimental data as given in the RNAGym collection of RNA variant scans (doi:10.1126/science.aae0568).
Variants at the floor of the assay were thinned out.

B1: tRNA (parent)
chain: GUUCCGUUGGCGUAAUGGUAACGCGUCUCCCUCCUAAGGAGAAGACUGCGGGUUCGAGUCCCGUACGGAACG

Variants of: B1
Experiment: yeast fitness relative to wild type (ratio to wild type); higher = fitter; tRNA-Arg(CCU), competitive growth, 37 C, YPD
Method in brief: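 Amplicons of the tRNA-Arg(CCU) gene were sequenced, 100-nucleotide paired-end, from the start population and from each end population of a pooled yeast competition. The competition, in six parallel replicates, lasted 24 hours in YPD at 37°C. Fitness relative to wild type was calculated from changes in genotype frequencies. Genotypes had to have ≥ 100 starting reads, and estimates < 0.5 were set to 0.5.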

Compared with GUUCCGUUGGCGUAAUGGUAACGCGCCUCCCUUCUAAGGUGAAGACUGCGGGUUCGAGUCCCGUACGGAACG [U26C C33U A40U], GUUCCGUUGGCGUAAUGGUAACGCGUCUCCCUCCUAAGAAGAAGAUUGCGGGUUCGAGUCCCGUACGGAACG [G39A C46U] is higher in yeast fitness: at most 0.5 for the first, 0.978 for the second.

Going from GGACCGUUGGCGUAAUGGUAACGCGUCUCCCUCCUAAGGAGAAGACUGCGGGUUCGAGUCCCGUACGGAACG [U2G U3A] to GUUCCGUUGGCGUAUUGGUAACGCGUCUCCCUCAUAAGGAGAAGACUGCGGGUUCGAGUCCCGUACGGAACG [A15U C34A], the yeast fitness falls from 0.736 to 0.707.

Going from GUUCCGUUGGCGUAAUGGUAACGCGUCUCCCCCCUAAGGAGAAGACUGAGGGUUCGAGUCCCGUACGGAACG [U32C C49A] to GUUCCGUUGGCGUAAUGGUAAUGCGUCUCCCUCCUAAGGAGAAGACUGCGGGUUCGAGUUCCGUACGGAACG [C22U C60U], the yeast fitness rises from 0.692 to 0.723.

Compared with GUUCCGUUGGGGUAUUGGUAACGCGUCUCCCUCCUAAAGAGAAGAGUGCGGGUUCCAGUCCCGUACGGAACG [C11G A15U G38A C46G G56C], GUUCAGUUGGCGUAAUGGUAACGCGUCUCCAUCCUAAGGAGAAGACUGCGGGUUCGAGUCCCGUACGGAACG [C5A C31A] is higher in yeast fitness: at most 0.5 for the first, 0.971 for the second.

Compared with GUUCCGUUGGCGUAAUGGUAACGCGUCUCCCUCUUAAGGAGCUGACUGCGGGUUCGAGUCCCGUACGGAACG [C34U A42C A43U], GUUCCGUUGGCGUAAUGGUACCGCCGCUCCCUCCUAAGGAGAAGACUGCGGGUUCGAGUCCCGUACGGAACG [A21C G25C U26G] is higher in yeast fitness: at most 0.5 for the first, 0.59 for the second.

GUUCCGUUGGCGUAAUGGUAACGCGUCUCCCUCCUACGGAGAAGACUGCGGGUUAGAGUGCCCUACGGAACG [A37C C55A C60G G63C] and GUUCCGUUGGCGUAAUGGUAACGCGUGGCCCUCCUAAGGAGAAGACUGCGGGUUCGAGUCCCGUAGCGAACG [C27G U28G C66G G67C] cannot be ordered by yeast fitness: at most 0.5 for the first, at most 0.5 for the second.

Going from GUUCCGUUCGCGUAAUGGUAACGCGUCUCCCUCUUAAGGAGAUGACUGCGGGUUAGCGUCCCGUACGGAACG [G9C C34U A43U C55A A57C] to GUUCCGUUGGCGUAAUGGUAACGCGUUUCCCUCCUAACGAGAAGACUGCGGGUUCGUGUCCCGUACGGAACG [C27U G38C A57U], the yeast fitness rises from at most 0.5 to 0.552.

Going from GUUCCGUUGGCGUAAUGGUAACGCGUCUCCCUCCUCAGGAGAAGACUGCAGGUUCGAGUCCCGUACGGAACG [A36C G50A] to GUUCCGUUGGCAUAAUGGUAACGCGUCUCCCUCCCAAGGAGAAGACUGCGGGUUCGAGUCCCGUAUGGAACG [G12A U35C C66U], the yeast fitness rises from 0.608 to 0.614.

Going from GUUCCGUUGGCGUAAUGGUAAGGCGUCUCCGUCCUAAGGAGAAGACUGCGGGUGCGAGUCCCGUACGGAACG [C22G C31G U54G] to GUUCCGUUGGGGUAAUGGUAACGCGUCUUCCUCUUAAGGAGAAGACUGCGGGUUCGAGUCCCGUACGGAACG [C11G C29U C34U], the yeast fitness falls from 0.595 to 0.506.

GUUACGUUGCCGUAAUGGUAACGCGUCUCCCUUCUAAGGAGAAGAGUGCGGGUACGAGUCCCGUACGGAACG [C4A G10C C33U C46G U54A] and GUUCCGUGGGCGUAAUGGUAACGCGUCUCCCUCCUAUGGAGAAGACUGCGGAUUCGCGUACCGUACGGAACG [U8G A37U G52A A57C C60A] cannot be ordered by yeast fitness: at most 0.5 for the first, at most 0.5 for the second.

Going from GCUCCGUUGGCGUAAUGAUAACGUGUCUCCCUCCUAAGGAGAAGACUGCGGGUUCGAGUCCCGUACGGAACG [U2C G18A C24U] to GUUCCGUUGGCGUAAUGGUAACGCGUUUCCCUCCUAAGGAGAAGACUGCGGGUUCGAGUCCCGUAUGGUACG [C27U C66U A69U], the yeast fitness rises from 0.529 to 0.779.

Compared with GUCCCGUUGGCGUGAUGGUAACGCGUCUCCCUCCUAAGGAGAAGACUGCGGGUUCGAGUCCCGUACGGAACG [U3C A14G], GUUCGGCUGGCGUAAUGGUAACGCGUCUCCCUCCUAAGGAGAAGACUGCGGAUUCGAGUCCCGUACGGAACG [C5G U7C G52A] is lower in yeast fitness: 0.917 for the first, at most 0.5 for the second.

Compared with GGUCCGUCGGCGUAAUGGUAACGCGUUUCCCUCCUAAGGAGAAGAUUGCGGGUUCGAGUCCCGUACGGAACG [U2G U8C C27U C46U], GUUCCGUUGGCGUCAUGGUAACGAGUCUCCCUCCUAAGGAGAAGACUGCGGGUUCGAGUCCCGUACGGAACG [A14C C24A] is lower in yeast fitness: 0.789 for the first, at most 0.5 for the second.

GUUCCGUUGGCGUACUGGUCACGCGUCUCCCUUUUAAGGAGAAGACUGCGGGUUCGAGUCGCGUACGGAACG [A15C A20C C33U C34U C61G] and GUUCCGUUCGUGUAAUGGUAACGCGUCUCCCUCCUCAGGAGAAGACUGCGGGUUCGAGUCCCGUACGGAACG [G9C C11U A36C] cannot be ordered by yeast fitness: at most 0.5 for the first, at most 0.5 for the second.

Going from GUUCCGUUGGCGUAAUGGUAACGCGACUCCCUCCUAAGGAGAAGACUGCGGUUUAGAGUCCCGUACGGAACG [U26A G52U C55A] to GUUCCGUUGGCGUAAUGGUAACGCGUCUUCCUCCUAAGGAGAAGACUGCGGGUUCGAGUCCCGUCCGGCACG [C29U A65C A69C], the yeast fitness falls from 0.616 to at most 0.5.

First: GUUCGGUUGGCGUAAUGGUAACGCGUCUCCCUCCUAAGGAGAAGACAGCGGGUUCGAGUCCCGUACGAAACG [C5G U47A G68A]
Second: GUUCCGUUGGCGUAAUGGUAACGCGUCUCCCUGCCAAGGAGAAGACUGCGGGUUCGAGACCCGUACGGUACG [C33G U35C U59A A69U]
The yeast fitness of the first is lower: at most 0.5 for the first, 0.657 for the second.

Compared with GUUCCGUUGGCGUAAUGGGAACGCGUCUCCCUCCUAAGGAGAAGACUGCGGGUUGGAGUCCCGUAUGGAACG [U19G C55G C66U], GGUACGUUGGCGUAAUGGUAAUGCGUCGCCCUCCUAAGGAGUAGACUGCGGGUUCGAGUCCUGUACGGAUCG [U2G C4A C22U U28G A42U C62U A70U] is lower in yeast fitness: 0.536 for the first, at most 0.5 for the second.

GUACCGUUGGCGUAAUGGUAACGCGUCUCCCUCCUAAGGCGAAGACUGCGGGUUCGAGUCCGGUACGCAACG [U3A A40C C62G G68C] and GUUCCGUAGGUGUAAUGGUAACGCGUCUCCCUCCUAAGGAGAAGACUGCGGGUUCGAGUCUUGUAAGGAACG [U8A C11U C61U C62U C66A] cannot be ordered by yeast fitness: at most 0.5 for the first, at most 0.5 for the second.

Going from GUUUCGUUGGCGUAAUGGUAACGCGUCUCCCUCCUAAGGAGAACACUGCGGGUUCGAGUCCCGUACGGUGCG [C4U G44C A69U A70G] to GUUCCGUUGGCGUAAUGGUAACGCGUCGCCCUCCUAAGGAGAAGACUGCGGGUUCGAGUCCCGUACGGUACG [U28G A69U], the yeast fitness rises from at most 0.5 to 0.789.
